Ten molecules from ChEMBL document CHEMBL4033790, “Design and Synthesis of Novel Deuterated Ligands Functionally Selective for the γ-Aminobutyric Acid Type A Receptor (GABAAR) α6 Subtype with Improved Metabolic Stability and Enhanced Bioavailability” (J Med Chem, 2018) can be followed below.

Values after ≈ are worked out from the molar mass of the structure shown. Active and inactive are the calls of the source. The calls are words filed in the database; no cut-off is given here.

Sequence of 5-hydroxytryptamine receptor 2B (Homo sapiens) (P41595 whole entry): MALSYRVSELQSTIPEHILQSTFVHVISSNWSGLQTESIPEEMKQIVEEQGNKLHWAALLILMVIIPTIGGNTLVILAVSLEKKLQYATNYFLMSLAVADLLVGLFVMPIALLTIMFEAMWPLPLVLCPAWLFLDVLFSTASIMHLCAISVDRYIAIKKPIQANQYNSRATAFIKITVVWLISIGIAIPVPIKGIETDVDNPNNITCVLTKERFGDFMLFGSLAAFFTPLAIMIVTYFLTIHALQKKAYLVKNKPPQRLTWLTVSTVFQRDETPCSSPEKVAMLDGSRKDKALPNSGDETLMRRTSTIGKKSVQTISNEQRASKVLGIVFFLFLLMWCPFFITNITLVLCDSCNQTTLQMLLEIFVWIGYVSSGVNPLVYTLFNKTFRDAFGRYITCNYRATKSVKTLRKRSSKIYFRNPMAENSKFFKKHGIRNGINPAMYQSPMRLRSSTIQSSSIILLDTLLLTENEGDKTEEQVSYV
Sequence of 5-hydroxytryptamine receptor 7 (Homo sapiens) (P34969 whole entry): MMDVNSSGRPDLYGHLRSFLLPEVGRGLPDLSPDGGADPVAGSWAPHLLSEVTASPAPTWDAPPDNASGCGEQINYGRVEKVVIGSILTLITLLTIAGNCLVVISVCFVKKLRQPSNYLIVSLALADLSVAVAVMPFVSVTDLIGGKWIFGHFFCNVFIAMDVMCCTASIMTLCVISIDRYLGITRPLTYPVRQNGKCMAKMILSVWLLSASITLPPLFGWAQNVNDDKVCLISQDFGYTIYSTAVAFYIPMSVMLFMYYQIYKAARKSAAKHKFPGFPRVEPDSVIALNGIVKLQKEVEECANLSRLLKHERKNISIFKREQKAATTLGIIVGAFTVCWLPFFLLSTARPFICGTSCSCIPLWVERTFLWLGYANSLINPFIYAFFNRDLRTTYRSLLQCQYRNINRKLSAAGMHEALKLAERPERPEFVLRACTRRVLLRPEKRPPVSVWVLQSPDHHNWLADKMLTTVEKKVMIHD

The species entered for one data set is Rattus norvegicus. The data set can be described thus: Displacement of [3H]-flunitrazepam from rat brain GABA-A receptor benzodiazepine site […] at 10 uM after 60 to 90 mins by scintillation counting. The note with it: tested as the 2H-labelled form.
Regarding `COc1ccc2c3nn(-c4ccccc4OC)c(=O)c-3c[nH]c2c1`, the inhibition result is “inactive”.
For the molecule `COc1ccccc1-n1nc2c3cc(Cl)ccc3[nH]cc-2c1=O`, the inhibition entry was “Active”.
The same measure, in the same setting: the entry for `COc1cccc(-n2nc3c4ccc(Br)cc4[nH]cc-3c2=O)c1` is “Active”.

Another data set has as its target 5-hydroxytryptamine receptor 7 (Homo sapiens) (UniProt P34969). The data set can be described thus: Displacement of [3H]-LSD from human recombinant 5HT7 receptor expressed in HEK293 cells at 10 uM after 60 to 90 mins by scintillation counting. It counts as cell-based. The following applies: tested as the 2H-labelled form.
Regarding `COc1cccc(-n2nc3c4ccc(Br)cc4[nH]cc-3c2=O)c1`, the inhibition result was “Active”.

The next data set has as its target GABA-A receptor; alpha-6/beta-3/gamma-2 (Homo sapiens) (UniProt P18507+P28472+Q16445). As to the kind of experiment: Positive allosteric modulation of GABA-A receptor alpha6beta3gamma2 (unknown origin) expressed in Xenopus laevis oocytes assessed as potentiation of EC3 GABA induced currents up to 10 uM at -60 mV holding potential by electrophysiological method. Type of data set: cell-based. The following applies: tested as the 2H-labelled form. Put shortly:
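Stage 5–6 defolliculated Xenopus oocytes were injected with 2.5 ng total mRNA per oocyte: α1, α2, α3 or α5 with β3 and γ2 at 1:1:5, and α4 or α6 with β3 and γ2 at 3:1:5. Oocytes were kept ≥36 h at 18 °C in NDE medium before recording. Compounds were co-applied with GABA titrated to EC3-5 for each oocyte. Curves were fitted with the Hill equation; mean ± SEM from ≥3 oocytes across two batches.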
As for `COc1ccccc1-n1nc2c3cc(Cl)ccc3[nH]cc-2c1=O`, the outcome was inactive.
Consider `COc1ccc(-n2nc3c4ccc(Br)cc4[nH]cc-3c2=O)cn1`, for which the result was Active.

System in the next data set: not listed separately
The data set can be described thus: Aqueous solubility of the compound in DI water at pH 7 after 2 hrs by LC-MS analysis. The note with it: buffer, pH 7, 2 h. It counts as physicochemical. Put shortly:
(§1)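 10 mg compound dissolved in 2 mL DMAC; 10 μL of this added to 2 mL DI water (pH 7, sonicated) or 2 mL 0.01 M aq HCl (pH 2), held 2 h at 37 °C. Filtered through 0.45 micron filter, then quantified by LC-MS in SIM mode against calibration curves of standards in DMAC (n = 5); n=3.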
The molecule `COc1ccc(-n2nc3c4ccc(Br)cc4[nH]cc-3c2=O)cn1` had a solubility of 7.3 µM (≈ 2.71 µg/mL).

System in the next data set: not listed separately
As to the kind of experiment: Solubility of the compound in 0.01M HCl at pH 2 after 2 hrs by LC-MS analysis. It counts as physicochemical. The note with it: buffer, pH 2, 2 h. In short, it runs like this:
as §1
With `COc1ccc(-n2nc3c4ccc(Br)cc4[nH]cc-3c2=O)cn1`, the solubility came to 7.2 µM (≈ 2.67 µg/mL).

The target in another data set is T1, 5-hydroxytryptamine receptor 2C (Homo sapiens) (UniProt P28335).
T1 sequence (whole entry): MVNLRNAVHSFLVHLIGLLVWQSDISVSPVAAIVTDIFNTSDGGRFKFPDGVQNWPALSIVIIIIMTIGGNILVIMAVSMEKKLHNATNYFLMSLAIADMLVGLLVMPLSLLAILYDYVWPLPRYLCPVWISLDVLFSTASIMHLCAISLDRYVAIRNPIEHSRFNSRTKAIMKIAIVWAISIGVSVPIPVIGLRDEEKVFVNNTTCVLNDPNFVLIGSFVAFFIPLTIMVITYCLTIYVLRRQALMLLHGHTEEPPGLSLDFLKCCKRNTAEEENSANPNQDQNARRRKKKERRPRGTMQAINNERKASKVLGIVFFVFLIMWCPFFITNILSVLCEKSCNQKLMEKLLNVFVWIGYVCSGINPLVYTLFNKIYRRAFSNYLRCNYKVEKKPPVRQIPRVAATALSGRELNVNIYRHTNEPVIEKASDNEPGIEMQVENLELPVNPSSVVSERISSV
The data set can be described thus: Displacement of [3H]-mesulergine from human recombinant 5HT2C receptor expressed in HEK293T cells at 10 uM after 60 to 90 mins by scintillation counting. It counts as cell-based. The following applies: HEK-293T, tested as the 2H-labelled form.
For the molecule `COc1cccc(-n2nc3c4ccc(Br)cc4[nH]cc-3c2=O)c1`, the inhibition entry was “Active”.

System in a further data set: not listed separately
As to the kind of experiment: Metabolic stability in mouse liver microsomes assessed as parent compound remaining at 10 uM after 60 mins by LC-MS analysis. It counts as ADME, microsome. The following applies: read-out: Stability. Put shortly:
(§2)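 The 60 min samples of the microsomal incubation (10 μM compound, human or mouse liver microsomes at 0.5 mg/mL, NADPH regenerating system, 37 °C) were analysed by LC-MS. Detection used SIM mode with dual ESI/APCI ionization, calibrated to the retention times and masses of the parent and its O-demethylated metabolites. Peak intensities were measured.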
(In general: Liver microsomes are a subcellular fraction often used to study metabolism.)
In the case of `[2H]C([2H])([2H])Oc1ccc(-n2nc3c4ccc(Br)cc4[nH]cc-3c2=O)cn1`, the remaining at 1 h, 10 µM worked out at 98.4%.
For the molecule `[2H]C([2H])([2H])Oc1ccc(-n2nc3c4cc(Cl)ccc4[nH]cc-3c2=O)cc1`, the remaining at 1 h, 10 µM is 85.5%.
For the molecule `COc1ccc(-n2nc3c4ccc(Br)cc4[nH]cc-3c2=O)cn1`, the remaining at 1 h, 10 µM is 93.1%.
Consider `[2H]C([2H])([2H])Oc1ccc(-n2nc3c4cc(Cl)ccc4[nH]cc-3c2=O)cn1`, for which the remaining at 1 h, 10 µM came out at 85.1%.

The test system of the next data set is HepG2. The data set can be described thus: Cytotoxicity against human HepG2 cells assessed as reduction in cell viability up to 400 uM after 48 hrs by CellTiter-Glo assay. It counts as cell-based. The note with it: hepg2, 48 h. In short, it runs like this: (§3)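 HEK293T and HepG2 cells grown in high-glucose DMEM with non-essential amino acids, 10 mM HEPES, penicillin/streptomycin and 10% heat-inactivated FBS. Cells were harvested with trypsin and plated; compound was pin-transferred 3 h later. Incubation was 48 h, then CellTiter-Glo luminescence was read. Controls were DMSO (negative) and a cytotoxic aminoketone (positive). Quadruplicates, three independent runs, normalized to controls, nonlinear regression.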
(ATP-based viability assays read luminescence as a measure of living cells.)
Take `[2H]C([2H])([2H])Oc1ccc(-n2nc3c4cc(Cl)ccc4[nH]cc-3c2=O)cc1`: the Activity entry is “Non-Toxic”.
As to `COc1ccc(-n2nc3c4ccc(Br)cc4[nH]cc-3c2=O)cn1`, the Activity result was “Non-Toxic”.

A further data set addresses 5-hydroxytryptamine receptor 2B (Homo sapiens) (UniProt P41595). As to the kind of experiment: Displacement of [3H]-LSD from human recombinant 5HT2B receptor expressed in HEK293 cells at 10 uM after 60 to 90 mins by scintillation counting. It counts as cell-based. The following applies: tested as the 2H-labelled form.
`COc1cccc(-n2nc3c4ccc(Br)cc4[nH]cc-3c2=O)c1`: the inhibition result was “Active”.

System in the next data set: not listed separately
As to the kind of experiment: Metabolic stability in human liver microsomes assessed as parent compound remaining at 10 uM after 60 mins by LC-MS analysis. It counts as ADME, microsome. The note with it: read-out: Stability. In short, it runs like this:
as §2
As to `[2H]C([2H])([2H])Oc1ccc(-n2nc3c4ccc(Br)cc4[nH]cc-3c2=O)cn1`, the remaining at 1 h, 10 µM worked out at 97.8%.
For the molecule `[2H]C([2H])([2H])Oc1ccc(-n2nc3c4cc(Cl)ccc4[nH]cc-3c2=O)cc1`, the remaining at 1 h, 10 µM came to 92.2%.
For the molecule `COc1ccc(-n2nc3c4ccc(Br)cc4[nH]cc-3c2=O)cn1`, the remaining at 1 h, 10 µM came out at 93.4%.
Regarding `[2H]C([2H])([2H])Oc1ccc(-n2nc3c4cc(Cl)ccc4[nH]cc-3c2=O)cn1`, the remaining at 1 h, 10 µM turned out to be 93%.

The test system of a further data set is HEK-293T. As to the kind of experiment: Cytotoxicity against HEK293T cells assessed as reduction in cell viability up to 400 uM after 48 hrs by CellTiter-Glo assay. The note with it: human. Type of data set: cell-based. In short, it runs like this: as §3
Regarding `[2H]C([2H])([2H])Oc1ccc(-n2nc3c4cc(Cl)ccc4[nH]cc-3c2=O)cc1`, the Activity result was “Non-Toxic”.
In the case of `COc1ccc(-n2nc3c4ccc(Br)cc4[nH]cc-3c2=O)cn1`, the Activity result was “Non-Toxic”.

The target in the next data set is Mu-type opioid receptor (Homo sapiens) (UniProt P35372). As to the kind of experiment: Displacement of [3H]-DAMGO from human recombinant MOR expressed in HEK293 cells at 10 uM after 60 to 90 mins by scintillation counting. It counts as cell-based. The following applies: tested as the 2H-labelled form. (Loss of bound radioactivity is the signal in a displacement assay; it reports binding, not function.)
Sequence of Mu-type opioid receptor (Homo sapiens) (P35372 whole entry): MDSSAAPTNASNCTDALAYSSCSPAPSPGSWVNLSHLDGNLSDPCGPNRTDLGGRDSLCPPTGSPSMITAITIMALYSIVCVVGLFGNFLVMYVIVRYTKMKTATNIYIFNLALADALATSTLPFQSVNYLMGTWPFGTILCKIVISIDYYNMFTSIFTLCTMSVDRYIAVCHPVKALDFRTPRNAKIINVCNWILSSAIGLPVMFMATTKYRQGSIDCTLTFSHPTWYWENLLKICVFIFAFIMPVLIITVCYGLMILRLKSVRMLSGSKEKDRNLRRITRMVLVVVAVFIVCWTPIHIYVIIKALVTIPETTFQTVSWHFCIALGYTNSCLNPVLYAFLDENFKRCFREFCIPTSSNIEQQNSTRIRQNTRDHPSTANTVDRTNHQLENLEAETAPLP
Take `COc1cccc(-n2nc3c4ccc(Br)cc4[nH]cc-3c2=O)c1`: the inhibition result is “Active”.

In another data set the target is Voltage-gated inwardly rectifying potassium channel KCNH2 (Homo sapiens, UniProt Q12809). As to the kind of experiment: Displacement of [3H]-dofetilide from human ERG expressed in HEK cell membranes at >10 uM after 60 to 90 mins by scintillation counting.
Sequence of Voltage-gated inwardly rectifying potassium channel KCNH2 (Q12809 whole entry): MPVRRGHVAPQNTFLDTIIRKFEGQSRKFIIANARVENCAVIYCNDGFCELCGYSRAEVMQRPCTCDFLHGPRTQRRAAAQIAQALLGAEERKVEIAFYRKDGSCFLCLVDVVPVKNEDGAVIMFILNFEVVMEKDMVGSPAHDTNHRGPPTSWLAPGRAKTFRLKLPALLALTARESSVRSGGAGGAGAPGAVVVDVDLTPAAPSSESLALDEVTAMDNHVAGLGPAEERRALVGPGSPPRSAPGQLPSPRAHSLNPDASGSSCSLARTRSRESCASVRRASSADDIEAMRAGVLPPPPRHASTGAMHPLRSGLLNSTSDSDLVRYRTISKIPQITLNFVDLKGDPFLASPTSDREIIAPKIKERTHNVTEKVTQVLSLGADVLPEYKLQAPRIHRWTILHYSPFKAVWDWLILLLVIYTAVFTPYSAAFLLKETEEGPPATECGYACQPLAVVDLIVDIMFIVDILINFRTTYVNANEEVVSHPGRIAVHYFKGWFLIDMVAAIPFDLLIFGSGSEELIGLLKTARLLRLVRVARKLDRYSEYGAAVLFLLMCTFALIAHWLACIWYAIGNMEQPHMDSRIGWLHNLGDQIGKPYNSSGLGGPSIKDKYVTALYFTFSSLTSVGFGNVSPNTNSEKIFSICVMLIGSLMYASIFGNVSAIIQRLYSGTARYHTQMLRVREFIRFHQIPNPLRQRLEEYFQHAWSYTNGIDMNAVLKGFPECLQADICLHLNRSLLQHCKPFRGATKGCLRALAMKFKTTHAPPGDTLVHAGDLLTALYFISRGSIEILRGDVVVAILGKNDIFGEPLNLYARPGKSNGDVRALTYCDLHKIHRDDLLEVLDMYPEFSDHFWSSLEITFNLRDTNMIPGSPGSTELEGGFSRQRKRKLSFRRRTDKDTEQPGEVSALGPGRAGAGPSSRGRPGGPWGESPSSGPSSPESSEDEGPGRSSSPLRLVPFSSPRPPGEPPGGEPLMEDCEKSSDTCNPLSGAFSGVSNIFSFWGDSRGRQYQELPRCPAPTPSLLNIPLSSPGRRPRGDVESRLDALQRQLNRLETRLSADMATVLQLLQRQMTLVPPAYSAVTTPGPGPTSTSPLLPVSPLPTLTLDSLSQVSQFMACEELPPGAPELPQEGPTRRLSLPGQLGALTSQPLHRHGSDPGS
Settings: not given
As for `[2H]C([2H])([2H])Oc1ccc(-n2nc3c4ccc(Br)cc4[nH]cc-3c2=O)cn1`, the “inhibition (INH)” value is reported as “Not Active”.
Take `[2H]C([2H])([2H])Oc1cccc(-n2nc3c4cc(OC([2H])([2H])[2H])ccc4[nH]cc-3c2=O)c1`: the “inhibition (INH)” value is “Not Active”.
As to `[2H]C([2H])([2H])Oc1ccc(-n2nc3c4cc(Cl)ccc4[nH]cc-3c2=O)cc1`, the “inhibition (INH)” value is given as “Not Active”.
For the molecule `COc1ccc(-n2nc3c4ccc(Br)cc4[nH]cc-3c2=O)cn1`, the “inhibition (INH)” value is reported as “Not Active”.
As to `[2H]C([2H])([2H])Oc1ccc(-n2nc3c4cc(OC([2H])([2H])[2H])ccc4[nH]cc-3c2=O)cc1`, the “inhibition (INH)” value is “Not Active”.
Consider `[2H]C([2H])([2H])Oc1ccc2[nH]cc3c(=O)n(-c4ccccc4OC([2H])([2H])[2H])nc-3c2c1`, for which the “inhibition (INH)” value is “Not Active”.
Same read-out and setting: the entry for `[2H]C([2H])([2H])Oc1ccc(-n2nc3c4cc(Cl)ccc4[nH]cc-3c2=O)cn1` is “Not Active”.

The subject of a further data set is Mus musculus. As to the kind of experiment: Neurotoxicity in Swiss Webster mouse assessed as induction of motor impairment at 40 mg/kg administered via oral gavage measured after 10 to 60 mins by rotarod method. Type of data set: toxicity, organism-based. The note with it: in vivo. In short, it runs like this: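 Female mice were given a single oral gavage dose of 40 mg/kg, either in 50% PBS/40% propylene glycol/10% DMSO or, for poorly soluble compounds, in 2% polyethylene glycol plus 2.5% hydroxymethyl cellulose. Rotarod performance was tested 10, 30 and 60 min after dosing, with diazepam 5 mg/kg as positive control.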
As to `[2H]C([2H])([2H])Oc1ccc(-n2nc3c4ccc(Br)cc4[nH]cc-3c2=O)cn1`, the Activity entry is recorded as “Non-Toxic”.
For `[2H]C([2H])([2H])Oc1ccc(-n2nc3c4cc(Cl)ccc4[nH]cc-3c2=O)cc1`, the Activity result was “Non-Toxic”.
On to `COc1ccc(-n2nc3c4ccc(Br)cc4[nH]cc-3c2=O)cn1`, for which the Activity result was “Non-Toxic”.
As to `[2H]C([2H])([2H])Oc1ccc(-n2nc3c4cc(Cl)ccc4[nH]cc-3c2=O)cn1`, the Activity entry was “Non-Toxic”.

As a reminder, the solubility is how much of the substance goes into solution per volume. A low value points to little dissolved substance.
